Assay results taken from ChEMBL document CHEMBL4665880, “Dihydrobenzoxazinone derivatives as aldose reductase inhibitors with antioxidant activity” (Bioorg Med Chem, 2020).

How the values were obtained:
[1] = Antioxidant activity assessed as DPPH radical scavenging activity at 5 uM relative to control; assay type: functional
How it was run: (§1)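 DPPH (0.025 mg/mL stock in methanol, 1 mL) mixed with 1.9 mL methanol and 100 µL methanolic compound or Trolox, giving final 100, 10, 5 and 1 µM. Absorbance at 517 nm read after reaching steady state; scavenging % = (1 − (A sample − A blank)/A control)×100, blank being compound in methanol, control DPPH in methanol. Triplicate.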

[2] = system: Brain; assay: Antioxidant activity in rat brain homogenate assessed as inhibition of FeCl3/ascorbic acid-induced lipid peroxidation by measuring MDA level at 100 uM after 30 mins by thiobarbituric acid based spectrophotometric method relative to control; assay type: functional, tissue-based
How it was run: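 Fresh rat brain homogenized 25% in ice-cold saline, spun 3000 rpm 10 min; supernatant incubated with compound (100 µM), […] at 37 °C for 30 min. MDA measured by TBA kit: boiled 95 °C 40 min, iced, centrifuged, read at 532 nm. Methanol used as control vehicle. Triplicate.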

[3] = Antioxidant activity assessed as DPPH radical scavenging activity at 100 uM relative to control; assay type: functional; how it was run: as §1
[4] = Antioxidant activity assessed as DPPH radical scavenging activity at 10 uM relative to control; assay type: functional; how it was run: as §1
[5] = Antioxidant activity assessed as DPPH radical scavenging activity at 1 uM relative to control; assay type: functional; how it was run: as §1
[6] = Antioxidant activity assessed as superoxide anion radical scavenging activity incubated for 40 mins by spectrophotometric method; assay type: functional
How it was run: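 Incubation at 37 °C for 40 min, then 2 mL chromogenic reagent added; after 10 min standing, absorbance read at 550 nm. Activity (U/µmol) = (A control − A sample)/(A control − A blank) ×150 ÷ sample concentration (µM); control ascorbic acid 150 mg/L, blank distilled water. Triplicate.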

[7] = target: Aldo-keto reductase family 1 member A1 (Rattus norvegicus, UniProt P51635); assay: Inhibition of rat kidney ALR1 using […] as substrate preincubated for 4 mins at 37 degC followed by substrate addition and measured after 4 mins in presence of NADPH; assay type: tissue-based
How it was run: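 Rat kidney enzyme extract with 0.12 mM NADPH, 0.1 M sodium phosphate pH 7.2 and inhibitor in DMSO, preincubated 4 min at 37 °C; reaction started with sodium D-[…] (20 mM stock) and monitored 4 min. Corrected for nonenzymatic NADPH oxidation. Tested 100 µM to 10 nM, three replicates per concentration; IC50 from linear log(dose)–response fit (r² > 0.95).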

[8] = target: Aldo-keto reductase family 1 member B1 (Rattus norvegicus, UniProt P07943); assay: Inhibition of rat lens ALR2 using D,L-glyceraldehyde as substrate preincubated for 5 mins at 30 degC followed by substrate addition and measured after 4 mins in presence of NADPH; assay type: tissue-based
[9] = organism: Rattus norvegicus; assay: Selectivity index, ratio of IC50 for rat kidney ALR1 to IC50 for rat lens ALR2

Aldo-keto reductase family 1 member A1, sequence (P51635 whole entry, looked up): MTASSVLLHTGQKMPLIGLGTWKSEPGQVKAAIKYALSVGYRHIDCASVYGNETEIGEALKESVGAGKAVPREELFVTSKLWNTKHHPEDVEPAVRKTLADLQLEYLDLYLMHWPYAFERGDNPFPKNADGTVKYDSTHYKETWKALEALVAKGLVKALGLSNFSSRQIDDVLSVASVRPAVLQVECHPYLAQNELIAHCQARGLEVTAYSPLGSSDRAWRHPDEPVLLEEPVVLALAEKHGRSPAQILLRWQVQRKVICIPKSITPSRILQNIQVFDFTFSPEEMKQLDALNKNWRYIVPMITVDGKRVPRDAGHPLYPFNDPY

Question: What does the source list for `Cc1c(C)c2c(c(C)c1O)CCC(C)(C(=O)O)O2` (stereo not drawn)?
Answer: inhibition [1]: 47.8%; inhibition [2]: 75.5%; inhibition [3]: 94.6%; inhibition [4]: 82.6%; inhibition [5]: 10.2%; Activity [6]: 1.13 U/µM

Question: For `CC(/C=C1\SC(=S)N(CC(=O)O)C1=O)=C\c1ccccc1`, which IC50 [7] is on record?
Answer: 1200 nM

Question: What does the source list for `O=C(O)CN1CC(=O)Oc2c(-c3ccccc3)cccc21`?
Answer: inhibition [1]: 13.2%; inhibition [3]: 91.3%; inhibition [4]: 36.5%; inhibition [5]: 6.12%; IC50 [8]: 3340 nM

Question: What does the source list for `COc1cc(/C=C/c2cccc3c2OC(=O)CN3CC(=O)O)ccc1O`?
Answer: inhibition [1]: 57.8%; inhibition [2]: 80.7%; inhibition [3]: 93.1%; inhibition [4]: 85%; Ratio IC50 [9]: 24; inhibition [5]: 18.2%; IC50 [7]: 4500 nM; IC50 [8]: 188 nM; Activity [6]: 1.02 U/µM

Question: With `COc1ccc(-c2cccc3c2OC(=O)CN3CC(=O)O)cc1` as the compound, how does the IC50 [8] read?
Answer: 774 nM

Question: What does the source list for `CC(C)(C)c1ccc(/C=C/c2cccc3c2OC(=O)CN3CC(=O)O)cc1`?
Answer: Ratio IC50 [9]: 3.93; IC50 [7]: 669 nM; IC50 [8]: 170 nM

Question: What does the source list for `O=C(O)CN1CC(=O)Oc2ccccc21`?
Answer: inhibition [1]: 23.1%; inhibition [2]: 72.2%; inhibition [3]: 92.8%; inhibition [4]: 65.6%; Ratio IC50 [9]: 7.1; inhibition [5]: 7.17%; IC50 [7]: 13700 nM; IC50 [8]: 1930 nM; Activity [6]: 0.73 U/µM

Question: Which IC50 [8] does the source give for `Cc1ccc(/C=C/c2cccc3c2OC(=O)CN3CC(=O)O)cc1` here?
Answer: 220 nM

Question: For `O=C(O)CN1CC(=O)Oc2c(/C=C/c3ccc([N+](=O)[O-])cc3)cccc21`, which IC50 [8] is on record?
Answer: 262 nM

Question: For `O=C(O)CN1CC(=O)Oc2c(/C=C/c3ccccc3)cccc21`, which inhibition [1] is on record?
Answer: 43.6%

Question: What about the inhibition [2] of the same compound?
Answer: 75.8%

Question: What about the inhibition [3] of the same compound?
Answer: 86.5%

Question: And the inhibition [4]?
Answer: 84.2%

Question: What about the Ratio IC50 [9] of the same compound?
Answer: 9.11

Question: And the inhibition [5]?
Answer: 12%

Question: What about the IC50 [7] of the same compound?
Answer: 2810 nM

Question: What about the IC50 [8] of the same compound?
Answer: 308 nM

Question: And the Activity [6]?
Answer: 0.81 U/µM

Question: For `O=Cc1ccc(-c2cccc3c2OC(=O)CN3CC(=O)O)cc1`, which IC50 [8] is on record?
Answer: 1050 nM

Question: With `COc1ccc(/C=C/c2cccc3c2OC(=O)CN3CC(=O)O)cc1` as the compound, how does the IC50 [8] read?
Answer: 208 nM

Question: For `O=C(O)CN1CC(=O)Oc2c(/C=C/c3ccc(F)cc3)cccc21`, which inhibition [1] is on record?
Answer: 57.1%

Question: And the inhibition [2]?
Answer: 74.8%

Question: And the inhibition [3]?
Answer: 92.6%

Question: What about the inhibition [4] of the same compound?
Answer: 90%

Question: What about the Ratio IC50 [9] of the same compound?
Answer: 25.7

Question: What about the inhibition [5] of the same compound?
Answer: 12.6%

Question: And the IC50 [7]?
Answer: 4280 nM

Question: What about the IC50 [8] of the same compound?
Answer: 167 nM

Question: What about the Activity [6] of the same compound?
Answer: 0.79 U/µM

Question: Which results are given for `O=C(O)CN1CC(=O)Oc2c(/C=C/c3ccc(C(F)(F)F)cc3)cccc21`?
Answer: inhibition [1]: 44.3%; inhibition [3]: 91.3%; inhibition [4]: 89.2%; Ratio IC50 [9]: 23.7; inhibition [5]: 9.92%; IC50 [7]: 3270 nM; IC50 [8]: 138 nM

Question: Which IC50 [8] does the source give for `O=C(O)CN1CC(=O)Oc2c(/C=C/c3ccc(-c4ccccc4)cc3)cccc21` here?
Answer: 281 nM

Question: What does the source list for `O=C(O)CN1CC(=O)Oc2c(/C=C/c3ccc(O)cc3)cccc21`?
Answer: inhibition [1]: 57.4%; inhibition [2]: 81.7%; inhibition [3]: 93.2%; inhibition [4]: 87.5%; Ratio IC50 [9]: 60.6; inhibition [5]: 14.7%; IC50 [7]: 4990 nM; IC50 [8]: 82 nM; Activity [6]: 1.07 U/µM
